Measured values as given in ChEMBL document CHEMBL2380289, “Ligand based approach to L-type calcium channel by imidazo[2,1-b]thiazole-1,4-dihydropyridines: from heart activity to brain affinity” (J Med Chem, 2013).

How the values were obtained:
[1] = Displacement of [3H]-PN200-110 from L-type calcium channel dihydropyridine binding site in Wistar rat cortex homogenate after 60 mins by liquid scintillation spectometric analysis; type: tissue-based
In short: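 Competition binding on rat cortex homogenate with (+)-[5-methyl-3H]PN200-110. Compounds are dissolved in DMSO as 10⁻² M stocks and diluted in buffer. Six displacer concentrations are tested, each in triplicate. IC50 is obtained by −log probit analysis and Ki by the Prusoff method. Values are mean ± SEM of 3−5 separate experiments done in triplicate.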

[2] = organism: Rattus norvegicus; assay: Displacement of [3H]-PN200-110 from L-type calcium channel dihydropyridine binding site in Wistar rat cortex homogenate at 100 uM after 60 mins by liquid scintillation spectometric analysis relative to control; type: tissue-based
In short: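 Binding on rat cortex homogenate using (+)-[5-methyl-3H]PN200-110. The read-out is percent of maximal radioligand displacement at 100 μM test compound. Compounds are made up as 10⁻² M DMSO stocks and diluted in buffer. Values are from 3−5 separate experiments done in triplicate.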

[3] = Displacement of [3H]-PN200-110 from voltage-gated calcium channel subunit alpha Cav1.2a (unknown origin) expressed in HEK293 cells after 90 mins by liquid scintillation counting analysis; type: cell-based, Homo sapiens
In short: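 Intact HEK-293 cells stably transfected with a rabbit Cav1.2a (α1c-a) plasmid are used. They are incubated with 0.5 nM (+)-[5-methyl-3H]PN200-110 plus competitor at 0.001−100 μM, from 10⁻² M DMSO stocks diluted in buffer. IC50 values are given as mean ± SEM.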

[4] = Displacement of [3H]-PN200-110 from L-type calcium channel in Hartley guinea pig ventricular membrane […] after 90 mins; set-up: species or system Cavia porcellus
[5] = organism: Cavia porcellus; assay: Displacement of [3H]-PN200-110 from L-type calcium channel in Hartley guinea pig ventricular membrane […] after 90 mins relative to control
[6] = Displacement of [3H]-PN200-110 from L-type calcium channel in Hartley guinea pig atrial membrane after 90 mins; type: cell membranes, Cavia porcellus, Cardiac atrium
In short: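 Guinea pig atrial membranes are labelled at the 1,4-DHP site with (+)-[5-methyl-3H]PN200-110 at 0.5 nM. Competitor is added over 0.001−100 μM from 10⁻² M DMSO stocks diluted in buffer. Results are given as IC50 and Ki, mean ± SEM. Student's t-test is applied with P<0.001.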

[7] = organism: Cavia porcellus; assay: Displacement of [3H]-PN200-110 from L-type calcium channel in Hartley guinea pig atrial membrane at 100 uM after 90 mins relative to control; type: cell membranes; settings: Cardiac atrium
[8] = test system: HEK293; assay: Displacement of [3H]-PN200-110 from voltage-gated calcium channel subunit alpha Cav1.2a (unknown origin) expressed in HEK293 cells at 100 uM after 90 mins by liquid scintillation counting analysis relative to control; type: cell-based; settings: Homo sapiens
[9] = test system: Ileum; assay: Relaxant activity in potassium depolarized guinea pig ileum longitudinal smooth muscle assessed as inhibition of calcium-induced contraction; type: functional, tissue-based; settings: Cavia porcellus
In short: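 K⁺-depolarized (80 mM) guinea pig ileum longitudinal smooth muscle is used. Calcium-induced contraction is measured with cumulative compound addition.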

[10] = test system: Ileum; assay: Relaxant activity in potassium depolarized guinea pig ileum longitudinal smooth muscle assessed as inhibition of calcium-induced contraction at 10^-5 M relative to control; type: functional, Cavia porcellus; set-up: scale not given: the % may be the effect or the level left
In short: (§1)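 Guinea pig aortic strips and ileum longitudinal smooth muscle are depolarized with 80 mM K⁺. The read-out is percent inhibition of calcium-induced contraction. Aorta is tested at 10⁻⁴ M and ileum at 10⁻⁵ M.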

[11] = test system: Aorta; assay: Relaxant activity in potassium depolarized guinea pig aortic strips assessed as inhibition of calcium-induced contraction at 10^-4 M relative to control; type: functional, Cavia porcellus; set-up: scale not given: the % may be the effect or the level left; in short: as §1
[12] = Negative chronotropic activity in guinea pig right atrium assessed as decrease in atrial rate; type: functional, tissue-based; settings: Cavia porcellus, Cardiac atrium
In short: (§2)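 Isolated guinea pig atria are used, with left atria driven at 1 Hz. Compounds are added cumulatively. EC50 is derived from log concentration−response curves by Litchfield–Wilcoxon probit analysis, n = 6−7. EC50 is not calculated when the maximal effect is below 50%.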

[13] = Negative chronotropic activity in guinea pig right atrium assessed as decrease in atrial rate at 10^-4 M relative to control; type: functional, Cavia porcellus, Cardiac atrium; set-up: scale not given: the % may be the effect or the level left
In short: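 The read-out is decrease in rate of spontaneously beating isolated guinea pig right atrium at 10⁻⁴ M. It is expressed as percent change from control, n = 7−8.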

[14] = Negative inotropic activity in guinea pig left atrium assessed as decrease in developed tension at 10^-6 M relative to control; type: functional, Cavia porcellus, Cardiac atrium; set-up: scale not given: the % may be the effect or the level left
[15] = test system: Ileum; assay: Relaxant activity in potassium depolarized guinea pig ileum longitudinal smooth muscle assessed as inhibition of calcium-induced contraction at 5x10'-6 M relative to control; type: functional, Cavia porcellus; set-up: scale not given: the % may be the effect or the level left
[16] = Negative inotropic activity in guinea pig left atrium assessed as decrease in developed tension at 10^-4 M relative to control; type: functional, Cavia porcellus, Cardiac atrium; set-up: scale not given: the % may be the effect or the level left
[17] = test system: Aorta; assay: Relaxant activity in potassium depolarized guinea pig aortic strips assessed as inhibition of calcium-induced contraction at 5x10'-5 M relative to control; type: functional, Cavia porcellus; set-up: scale not given: the % may be the effect or the level left
[18] = Selectivity ratio of EC50 for negative chronotropic activity in guinea pig right atrium to EC50 for negative inotropic activity in guinea pig left atrium; type: functional, Cavia porcellus, Cardiac atrium
[19] = Negative inotropic activity in guinea pig left atrium assessed as decrease in developed tension at 10^-5 M relative to control; type: functional, Cavia porcellus, Cardiac atrium; set-up: scale not given: the % may be the effect or the level left
[20] = Negative inotropic activity in guinea pig left atrium assessed as decrease in developed tension; type: functional, tissue-based; settings: Cavia porcellus, Cardiac atrium; in short: as §2
[21] = Negative chronotropic activity in guinea pig right atrium assessed as decrease in atrial rate at 10^-5 M relative to control; type: functional, Cavia porcellus, Cardiac atrium; set-up: scale not given: the % may be the effect or the level left
[22] = test system: Ileum; assay: Relaxant activity in potassium depolarized guinea pig ileum longitudinal smooth muscle assessed as inhibition of calcium-induced contraction at 5x10'-7 M relative to control; type: functional, Cavia porcellus; set-up: scale not given: the % may be the effect or the level left
[23] = Negative chronotropic activity in guinea pig right atrium assessed as decrease in atrial rate at 5x10'-6 M relative to control; type: functional, Cavia porcellus, Cardiac atrium; set-up: scale not given: the % may be the effect or the level left

SMILES	IC50 [1]	Ki [1]	%max [2]	%max [5]	IC50 [6]	Ki [6]	%max [7]	IC50 [9]	EC50 [12]	%max [8]	Activity [11]	other results
COC(=O)C1=C(C)NC(C)=C(C(=O)OC)C1c1c(-c2cc(OC)cc(OC)c2)nc2sccn12	1.21 µM	0.41 µM	79%	60%	0.25 µM	0.09 µM	54%	–	–	50%	–	IC50 [3]: 0.61 µM; Ki [3]: 0.19 µM; IC50 [4]: 0.84 µM; Ki [4]: 0.31 µM
COC(=O)C1=C(C)NC(C)=C(C(=O)OC)C1c1c(C(F)(F)F)nc2sccn12	1.65 µM	0.52 µM	75%	–	–	–	–	–	–	–	–	–
COC(=O)C1=C(C)NC(C)=C(C(=O)OC)C1c1c(-c2cccnc2)nc2sccn12	–	–	–	–	–	–	–	3.55 µM	28.4 µM	–	36%	Activity [10]: 91%; Activity [13]: 98%; Activity [19]: 25%
COC(=O)C1=C(C)NC(C)=C(C(=O)OC)C1c1c(-c2cccc(OC)c2)nc2sccn12	0.99 µM	0.33 µM	90%	96%	0.29 µM	0.09 µM	92%	–	–	< 50%	–	IC50 [4]: 0.45 µM; Ki [4]: 0.16 µM
COC(=O)C1=C(C)NC(C)=C(C(=O)OC)C1c1c(-c2cc(OC)ccc2OC)nc2sccn12	0.21 µM	0.16 µM	56%	< 50%	0.12 µM	0.044 µM	65%	–	–	< 50%	–	–
COC(=O)C1=C(C)NC(C)=C(C(=O)OC)C1c1c(-c2ccc(OC)c(OC)c2)nc2sccn12	0.35 µM	0.11 µM	77%	93%	0.39 µM	0.14 µM	50%	–	–	55%	–	IC50 [3]: 0.062 µM; Ki [3]: 0.023 µM; IC50 [4]: 0.046 µM; Ki [4]: 0.016 µM
COC(=O)C1=C(C)NC(C)=C(C(=O)OC)C1c1c(Cl)nc2sc(C)cn12	1020 µM	340 µM	60%	< 50%	0.12 µM	0.042 µM	95%	–	–	< 50%	–	–
COC(=O)C1=C(C)NC(C)=C(C(=O)OC)C1c1c(-c2c(Cl)csc2Cl)nc2sccn12	–	–	–	–	–	–	–	0.18 µM	2.16 µM	–	–	Activity [22]: 95%; Activity [17]: 22%; Ratio EC50 [18]: 47; Activity [23]: 77%; Activity [16]: 74%; EC50 [20]: 0.046 µM
CCCc1cn2c(C3C(C(=O)OC)=C(C)NC(C)=C3C(=O)OC)c(-c3c(OC)ccc(OC)c3[N+](=O)[O-])nc2s1	–	–	–	50%	0.065 µM	0.023 µM	53%	–	–	55%	–	IC50 [3]: 0.0044 µM; Ki [3]: 0.0016 µM; IC50 [4]: 3.32 µM; Ki [4]: 1.16 µM
COC(=O)C1=C(C)NC(C)=C(C(=O)OC)C1c1c(-c2ccccc2C(F)(F)F)nc2sccn12	38.6 µM	13.9 µM	52%	< 50%	0.14 µM	0.049 µM	91%	–	–	< 50%	–	–

Continued, in another order:

IC50 [1]	Ki [1]	%max [2]	%max [5]	IC50 [6]	Ki [6]	%max [7]	IC50 [9]	EC50 [12]	SMILES	%max [8]	Activity [11]	other results
–	–	–	–	–	–	–	2.81 µM	39.9 µM	COC(=O)C1=C(C)NC(C)=C(C(=O)OC)C1c1c(-c2ccccn2)nc2sc(C)cn12	–	13%	Activity [10]: 78%; Activity [13]: 72%; Activity [14]: 42%
–	–	–	–	–	–	–	1.37 µM	40.5 µM	COC(=O)C1=C(C)NC(C)=C(C(=O)OC)C1c1c(-c2cccs2)nc2sc(C)cn12	–	9%	Activity [15]: 81%; Activity [13]: 70%; Activity [14]: 40%
–	–	–	–	–	–	–	3.52 µM	2.3 µM	COC(=O)C1=C(C)NC(C)=C(C(=O)OC)C1c1c(-c2ccsc2)nc2sc(C)cn12	–	6%	Activity [10]: 74%; Activity [13]: 85%; Activity [16]: 12%
–	–	–	–	–	–	–	2.57 µM	24.4 µM	COC(=O)C1=C(C)NC(C)=C(C(=O)OC)C1c1c(-c2ccccn2)nc2sccn12	–	–	Activity [10]: 87%; Activity [17]: 28%; Ratio EC50 [18]: 45; Activity [13]: 71%; Activity [19]: 58%; EC50 [20]: 0.54 µM
–	–	–	–	–	–	–	0.96 µM	–	COC(=O)C1=C(C)NC(C)=C(C(=O)OC)C1c1c(-c2ccncc2)nc2sccn12	–	14%	Activity [15]: 90%; Activity [21]: 25%; Activity [14]: 46%
106 µM	34.7 µM	52%	–	–	–	–	–	–	COC(=O)C1=C(C)NC(C)=C(C(=O)OC)C1c1c(Cl)nc2scc(C)n12	–	–	–
0.24 µM	0.17 µM	98%	91%	0.078 µM	0.017 µM	76%	0.046 µM	2.63 µM	CCOC(=O)C1=C(C)NC(C)=C(C(=O)OCC)C1c1c(-c2cc(OC)ccc2OC)nc2sccn12	94%	29%	IC50 [3]: 0.86 µM; Ki [3]: 0.3 µM; IC50 [4]: 1.43 µM; Ki [4]: 0.51 µM; Activity [22]: 85%; Activity [21]: 88%; Activity [16]: 93%; EC50 [20]: 1.16 µM
